Hits are enriched below; roughly 3.7% of the tested compounds scored in any of these assays.
KCNK9 inh: human KCNK9 channel inhibition; 1.2% of 310,000 active; HEK293 KCNK9, FluxOR thallium flux fluorescence; hits give low values; B-score at 10 µM; AID 488922; Q9NPC2;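 active = ratio B-score over 3 SD below the library mean, with starting fluorescence within 5 SD of its mean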;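 note: negative B-score means less thallium flux so channel inhibition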
Target sequence (Q9NPC2 whole entry, looked up): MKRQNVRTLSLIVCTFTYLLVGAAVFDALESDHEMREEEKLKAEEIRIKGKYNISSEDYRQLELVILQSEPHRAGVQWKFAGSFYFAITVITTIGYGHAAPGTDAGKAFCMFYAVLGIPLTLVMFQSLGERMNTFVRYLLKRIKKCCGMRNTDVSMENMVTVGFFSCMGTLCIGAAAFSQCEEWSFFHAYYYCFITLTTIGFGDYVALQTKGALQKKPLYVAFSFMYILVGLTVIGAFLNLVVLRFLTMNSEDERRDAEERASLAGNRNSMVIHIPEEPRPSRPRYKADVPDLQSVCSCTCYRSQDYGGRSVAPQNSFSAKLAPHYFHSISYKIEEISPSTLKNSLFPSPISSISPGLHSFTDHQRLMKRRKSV
KCNQ1 act: human KCNQ1 channel potentiation or activation | P51787 | CHO-K1 KCNQ1, thallium flux FluxOR fluorescence; hits give high values | B-score at 10 µM | 0.35% of 310,000 active;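 active = fluorescence ratio B-score, a plate-corrected score, at least three library SD, with initial intensity B-score within 5 SD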
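Assay system: CHO-K1 cells stably expressing KCNQ1; Medium: assay buffer with matched DMSO; Also added: K+/Tl+ depolarizing stimulus; Dosing: single dose; Timing: dye 90 min, compound 20 min, room temperature; Measured by: kinetic FluxOR thallium fluorescence, 10-s 1-Hz baseline, 110-s post-stimulus read; Read-out: peak-minus-minimum fluorescence over initial fluorescence, negative-control normalized, B-scored.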
hERG rescue: hERG (human) protection from proarrhythmic block; Q12809; CHO-hERG, FluxOR thallium flux, dofetilide IC70 present; activation (rescue from dofetilide block), less the hit threshold, % at 10 µM; 0.51% of 310,000 active;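 active = activation above the mean of controls blocked by dofetilide plus 5 SD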;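 note: thallium influx through hERG after potassium depolarization seen as dye fluorescence rise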
KCNK3 inh: human KCNK3 channel inhibition, primary screen; O14649; CHO-KCNK3 thallium flux, FluxOR fluorescence; hits give low values; B-score at 10 µM; 0.84% of 340,000 active; AID 602410;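 active = B-score under library mean minus 4 SD, starting fluorescence ratio at most library mean plus 5 SD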;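 note: more negative B-score means stronger inhibition of thallium flux through KCNK3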
Kir21 inh: Kir2.1 (mouse) channel inhibition. P35561. HEK293-Kir2.1, FluxOR thallium flux fluorescence; hits give low values. B-score at 10 µM. 0.85% of 310,000 active;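 active = fluorescence ratio B-score at or below minus 3 SD of library scores, with starting-brightness B-score within 2 SD, cut at about -4.2 in these data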;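 note: channel flux triggered by added potassium and thallium sulfate stimulus; B-score of peak minus minimum fluorescence over baseline after thallium stimulus; more negative B-score means stronger Kir2.1 block with less thallium influx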
KCNQ1 inh: human KCNQ1 channel inhibition; P51787; CHO-K1 KCNQ1, FluxOR thallium flux fluorescence; hits give high values; B-score at 10 µM; 1.3% of 310,000 active;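 active = compounds whose thallium flux B-score, printed positive for inhibition, exceeds three library SD while starting fluorescence stays within three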;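 note: channel opened by potassium depolarization with thallium stimulus after 20 min compound exposure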
KCNK9 inh conf: confirmation of human KCNK9 potassium channel inhibitors; shares compounds with KCNK9 inh; HEK293 KCNK9 cells, FluxOR thallium flux fluorescence; inhibition, % at 10 µM; 43% of 4,900 active;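 active = thallium signal inhibited by more than 5 SD of the compound-free buffer control wells, on both duplicate plates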
Kir21 sel: selectivity of KCNK9 modulators against mouse Kir2.1. 4% of 4,900 active. AID 492993. shares compounds with KCNK9 inh. Kir2.1 cells, FluxOR thallium flux fluorescence. inhibition, % at 10 µM;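 active = thallium signal drop more than 5 SD beyond the mean of the no-compound control wells, seen in both duplicate plates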;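 note: signal is fluorescence rise after thallium addition divided by baseline fluorescence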
HEK293 Tl ctr: second check of KCNK9 modulator effects in non-induced HEK293 cells | shares compounds with KCNK9 inh | FluxOR thallium flux | inhibition, % at 10 µM | 40% of 4,900 active | AID 492997;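 active = thallium signal drop beyond 5 SD of the untreated control mean, on both duplicate plates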
A number is an active result; . = inactive; / = no result given.

SMILES	KCNK9 inh	KCNQ1 act	hERG rescue	KCNK3 inh	Kir21 inh	KCNQ1 inh	KCNK9 inh conf	Kir21 sel	HEK293 Tl ctr
O=[N+]([O-])c1ccc(O)c(-c2nc(-c3ccccc3)c(-c3cccs3)[nH]2)c1	.	.	.	.	.	.	/	/	/
Cc1cc(C)nc(/N=C(\N)Nc2ccc(OCCC(C)C)cc2)n1	.	.	.	.	.	.	/	/	/
Cc1ccc(NC(=O)Cc2ccc(-c3ccccc3)cc2)nc1	.	.	.	.	.	.	/	/	/
COc1ccc(/C=C/C(=O)N2CCN(S(=O)(=O)c3ccccc3Br)CC2)cc1OC	/	/	/	.	/	/	/	/	/
COc1cc(CN2CCNC(=O)C2CC(=O)N2CCCN(C(C)=O)CC2)cc(OC)c1 (stereo not drawn)	.	.	.	.	.	.	/	/	/
CN(C(=O)COC(=O)/C=C/c1ccc(S(=O)(=O)N2CCc3ccccc32)cc1)C1CCS(=O)(=O)C1 (stereo not drawn)	.	.	.	.	.	.	/	/	/
COC(=O)c1ccc(C(C(=O)NC2CCCCC2)N(Cc2ccc(F)cc2)C(=O)Cc2cccs2)cc1 (stereo not drawn)	-11	.	.	.	.	.	.	.	31%
Cc1ccc(-c2cc(-c3n[nH]c(=S)o3)c3ccccc3n2)cc1	.	15	12	.	.	.	.	.	.
CCn1c(N2CCN(S(=O)(=O)c3ccc(F)cc3)CC2)nc2ccccc21	.	.	.	.	.	.	/	/	/
Cc1csc2c(N3CCN(C(=O)Nc4ccccc4)CC3)ncnc12	.	.	.	.	.	.	/	/	/
CCOC(=O)COc1nc(-c2ccccc2)cc(-c2ccco2)c1C#N	-8.24	.	.	.	.	.	49.0%	.	34.0%
c1ccc(CSc2nnnn2-c2ccc3c(c2)OCCO3)nc1	.	.	.	.	.	.	/	/	/
N#C/C(=C\c1c(Cl)cccc1Cl)c1nc2ccccc2o1	.	.	.	.	.	.	.	.	.
COCCn1c(SCc2nc3ccccc3c(=O)[nH]2)nc2ccccc2c1=O	.	.	.	.	.	.	/	/	/
Cc1cccc(-c2nc(CSCC(=O)NCc3cccs3)c(C)o2)c1	.	.	.	.	.	.	.	.	.
Cc1nonc1OCCNCc1c(C(=O)N2CCCCCCC2)nc2ccc(Cl)cn12	.	.	.	.	.	.	/	/	/
CSc1nc2c(cc1C#N)C(=O)CC(C)(C)C2	.	.	.	.	.	.	/	/	/
NC(=O)NC(=O)COC(=O)c1ccc2c(c1)C(=O)N(Cc1ccccc1)C2=O	.	.	.	.	.	.	/	/	/
Cc1noc(C)c1CSCC(=O)Nc1ccccc1N1CCCC1	/	/	/	.	/	/	/	/	/
OC(COCCOc1ccc(Br)cc1)CN1CCCCC1 (stereo not drawn)	.	.	.	.	.	.	/	/	/
Cc1cc(C)cc(N(CC(=O)NCc2ccco2)S(=O)(=O)c2ccccc2)c1	.	.	.	.	.	.	/	/	/
O=C(c1ccc(O)cc1)c1ccc(O)cc1O	.	.	.	.	.	.	/	/	/
Cc1ccc(CNC(=O)c2cc3c(-c4ccc(Cl)cc4)nn(C)c3s2)o1	-12	.	.	-12	.	11	56%	.	35%
O=C(NC(c1ccccc1)c1c(O)ccc2ccccc12)c1ccccc1Cl (stereo not drawn)	-10	.	.	-9.4	.	.	.	.	44%
CC(C)Oc1cccc(C(=O)C2CCCN(Cc3cnc(N4CCCC4)s3)C2)c1 (stereo not drawn)	.	.	.	.	.	.	.	.	.
SMILES	KCNK9 inh	KCNQ1 act	hERG rescue	KCNK3 inh	Kir21 inh	KCNQ1 inh	KCNK9 inh conf	Kir21 sel	HEK293 Tl ctr
CCCC[C@@H]1C[C@H]1[C@@H](NC(=O)c1cccs1)c1ccc(Cl)cc1	-11	.	.	/	.	10	52%	.	50%
COc1ccc(C(=O)N2N=C(c3cccc(NS(C)(=O)=O)c3)CC2c2cccs2)cc1 (stereo not drawn)	.	.	.	.	.	.	/	/	/
COc1ccccc1C1CCN(C(=O)c2cnn(-c3ccccc3)c2C)CC1	.	.	.	.	.	.	.	.	.
COc1ccc(S(=O)(=O)N2CCCC(C(=O)N3CCOCC3)C2)cc1OC (stereo not drawn)	.	.	.	.	.	.	/	/	/
COc1ccccc1N1CCN(Cc2c[nH]c3ccccc23)CC1	.	.	.	.	.	.	/	/	/
COc1ccc(NC(=O)Nc2ccc(Cc3ccncc3)cc2)cc1OC	.	.	.	.	.	.	/	/	/
COc1ccc(C2CC(c3cccs3)=Nc3ccccc3S2)cc1 (stereo not drawn)	-12.1	.	.	.	.	.	51.5%	.	36.0%
O=C(CCc1ccccc1)n1nc(-c2ccccc2)nc1NCc1ccco1	-8.4	.	.	.	.	.	.	.	33%
c1ccc(OCCN2CCN(Cc3nc(-c4ccc5c(c4)OCO5)no3)CC2)cc1	.	.	.	.	.	.	.	.	.
O=C(O)c1cc(S(=O)(=O)Nc2ccc(OCc3ccccc3)cc2)ccc1Br	.	.	.	.	.	.	/	/	/
COC(=O)c1ccc(CNC(=O)COC(=O)C2CC3C=CC2C3)cc1 (stereo not drawn)	.	.	.	.	.	.	/	/	/
CCOc1cc(CNn2cnnc2SCC(=O)NC(C)(C)C)ccc1OCC(=O)NC(C)(C)C	.	.	.	.	.	.	/	/	/
O=C(N/N=C/c1ccc(COc2ccc(Br)cc2)o1)c1ccco1	.	.	.	.	.	.	/	/	/
CCn1cc(C2=NC(C(C)C)CO2)c2ccccc21 (stereo not drawn)	.	.	.	.	.	.	.	.	.
CCOC(=O)COn1c(=O)c(-c2cccs2)[n+]([O-])c2ccccc21	-8.3	.	.	.	.	.	46%	.	47%
CCc1nnc(NC(=O)C2CC(=O)N(C3CCCCC3)C2)s1 (stereo not drawn)	.	.	.	.	.	.	/	/	/
O=C(CN1CCCCC1)Nc1c2c(nc3ccccc13)N(c1ccccc1)CC2	.	.	.	.	.	.	/	/	/
Cc1ccc(OCCN(C)C(=O)c2cc(COc3ccc(F)cc3F)on2)cc1	.	.	.	.	.	.	.	.	.
CC1CC(C)CN(CCCNC(=O)C2CCN(c3nnc(-n4cccc4)s3)CC2)C1 (stereo not drawn)	.	.	.	.	.	.	/	/	/
O=C(CO/N=C/c1ccccc1OC(F)F)N1CCc2ccccc21	.	.	.	.	.	.	/	/	/
O=C(O)CN(CC(=O)O)CC(=O)O	/	/	/	.	/	/	/	/	/
CCn1cc(C2=NC(C)(C)CO2)c2ccccc21	.	.	.	.	.	.	.	.	.
COc1ccc(-n2c(C)nn(CCOc3ccccc3)c2=O)cc1	.	.	.	.	.	.	/	/	/

High-throughput results: PubChem, Johns Hopkins Ion Channel Center
